In ChEMBL document CHEMBL3576799, “Aranciamycins I and J, Antimycobacterial Anthracyclines from an Australian Marine-Derived Streptomyces sp” (J Nat Prod, 2015):
Converted amounts (≈) assume the structure as drawn.

Legend:
[1] = Cytotoxicity against human KB-3-1 cells assessed as growth inhibition after 48 hrs by MTT assay; assay type: functional, cell-based; conditions: KB 3-1, 48 h
Summary of the method: (§1)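 Modified MTT assay on adherent human cancer lines: SW620 (epithelial-like colorectal carcinoma), NCI-H460 (epithelial-like lung carcinoma), KB-3-1 (epithelial-like cervix carcinoma) and HepG2 (hepatocellular carcinoma). Output given as IC50.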

[2] = tested on: Pseudomonas aeruginosa; experiment: Antibacterial activity against Pseudomonas aeruginosa ATCC 10145 after 24 hrs by spectrophotometric analysis; assay type: functional, organism-based; conditions: ATCC 10145, 24 h
[3] = tested on: Staphylococcus aureus; experiment: Antibacterial activity against Staphylococcus aureus ATCC 25923 after 24 hrs by spectrophotometric analysis; assay type: functional, organism-based; conditions: ATCC 25923, 24 h
[4] = tested on: Candida albicans; experiment: Antifungal activity against Candida albicans ATCC 90028 after 48 hrs by spectrophotometric analysis; assay type: functional, organism-based; conditions: ATCC 90028, 48 h
[5] = tested on: Staphylococcus aureus; experiment: Antibacterial activity against Staphylococcus aureus ATCC 9144 after 24 hrs by spectrophotometric analysis; assay type: functional, organism-based; conditions: ATCC 9144, 24 h
[6] = tested on: NCI-H460; experiment: Cytotoxicity against human NCI-H460 cells assessed as growth inhibition after 48 hrs by MTT assay; assay type: functional, cell-based; conditions: NCI-H460, 48 h; summary of the method: as §1
[7] = tested on: SW-620; experiment: Cytotoxicity against human SW620 cells assessed as growth inhibition after 48 hrs by MTT assay; assay type: functional, cell-based; conditions: SW-620, 48 h; summary of the method: as §1
[8] = tested on: Escherichia coli; experiment: Antibacterial activity against Escherichia coli ATCC 11775 after 24 hrs by spectrophotometric analysis; assay type: functional, organism-based; conditions: DSM 30083 = JCM 1649 = ATCC 11775, 24 h
[9] = tested on: Bacillus spizizenii; experiment: Antibacterial activity against Bacillus subtilis ATCC 6633 after 24 hrs by spectrophotometric analysis; assay type: functional, organism-based; conditions: ATCC 6633, 24 h
[10] = tested on: Bacillus subtilis; experiment: Antibacterial activity against Bacillus subtilis ATCC 6051 after 24 hrs by spectrophotometric analysis; assay type: functional, organism-based; conditions: ATCC 6051, 24 h
[11] = tested on: HepG2; experiment: Cytotoxicity against human HepG2 cells assessed as growth inhibition after 48 hrs by MTT assay; assay type: functional, cell-based; conditions: HepG2, 48 h; summary of the method: as §1

**Q.** For C[C@@H]1O[C@@H](O[C@H]2C[C@](C)(O)Cc3cc4c(c(O)c32)C(=O)c2c(O)cccc2C4=O)[C@H](O)[C@H](O)[C@H]1O, which IC50 [1] is on record?
**A.** > 30 µM

**Q.** And the IC50 [2]?
**A.** > 30 µM

**Q.** What about the MIC [2] of the same compound?
**A.** > 30 µM

**Q.** And the IC50 [3]?
**A.** > 30 µM

**Q.** What about the MIC [3] of the same compound?
**A.** > 30 µM

**Q.** And the IC50 [4]?
**A.** > 30 µM

**Q.** And the MIC [4]?
**A.** > 30 µM

**Q.** And the IC50 [5]?
**A.** > 30 µM

**Q.** And the MIC [5]?
**A.** > 30 µM

**Q.** And the IC50 [6]?
**A.** 9 µM

**Q.** And the IC50 [7]?
**A.** 7.5 µM

**Q.** And the IC50 [8]?
**A.** > 30 µM

**Q.** What about the MIC [8] of the same compound?
**A.** > 30 µM

**Q.** What about the IC50 [9] of the same compound?
**A.** 3 µM

**Q.** And the MIC [9]?
**A.** 7.5 µM (≈ 3.65 µg/mL)

**Q.** And the IC50 [10]?
**A.** 1.1 µM

**Q.** What about the MIC [10] of the same compound?
**A.** 3.7 µM (≈ 1.8 µg/mL)

**Q.** And the IC50 [11]?
**A.** 12 µM

**Q.** Which IC50 [1] does the source give for CO[C@H]1[C@H](O[C@H]2C[C@](C)(O)C(=O)c3cc4c(c(O)c32)C(=O)c2c(O)cccc2C4=O)O[C@@H](C)[C@H](O)[C@H]1O here?
**A.** > 30 µM

**Q.** And the IC50 [2]?
**A.** > 30 µM

**Q.** And the MIC [2]?
**A.** > 30 µM

**Q.** And the IC50 [3]?
**A.** > 30 µM

**Q.** What about the MIC [3] of the same compound?
**A.** > 30 µM

**Q.** What about the IC50 [4] of the same compound?
**A.** > 30 µM

**Q.** And the MIC [4]?
**A.** > 30 µM

**Q.** What about the IC50 [5] of the same compound?
**A.** > 30 µM

**Q.** And the MIC [5]?
**A.** > 30 µM

**Q.** And the IC50 [6]?
**A.** > 30 µM

**Q.** What about the IC50 [7] of the same compound?
**A.** 10 µM

**Q.** What about the IC50 [8] of the same compound?
**A.** > 30 µM

**Q.** What about the MIC [8] of the same compound?
**A.** > 30 µM

**Q.** What about the IC50 [9] of the same compound?
**A.** 2.8 µM

**Q.** And the MIC [9]?
**A.** 7.5 µM (≈ 3.86 µg/mL)

**Q.** And the IC50 [10]?
**A.** 2.4 µM

**Q.** And the MIC [10]?
**A.** 7.2 µM (≈ 3.7 µg/mL)

**Q.** And the IC50 [11]?
**A.** 12 µM

**Q.** For CO[C@H]1[C@H](O[C@H]2C[C@](C)(O)Cc3cc4c(c(O)c32)C(=O)c2c(O)cccc2C4=O)O[C@@H](C)[C@H](O)[C@H]1O, which IC50 [1] is on record?
**A.** > 30 µM

**Q.** What about the IC50 [2] of the same compound?
**A.** > 30 µM

**Q.** And the MIC [2]?
**A.** > 30 µM

**Q.** What about the IC50 [3] of the same compound?
**A.** > 30 µM

**Q.** And the MIC [3]?
**A.** > 30 µM

**Q.** What about the IC50 [4] of the same compound?
**A.** > 30 µM

**Q.** What about the MIC [4] of the same compound?
**A.** > 30 µM

**Q.** What about the IC50 [5] of the same compound?
**A.** > 30 µM

**Q.** What about the MIC [5] of the same compound?
**A.** > 30 µM

**Q.** What about the IC50 [6] of the same compound?
**A.** > 30 µM

**Q.** And the IC50 [7]?
**A.** > 30 µM

**Q.** And the IC50 [8]?
**A.** > 30 µM

**Q.** What about the MIC [8] of the same compound?
**A.** > 30 µM

**Q.** What about the IC50 [9] of the same compound?
**A.** 2.4 µM

**Q.** And the MIC [9]?
**A.** 7.5 µM (≈ 3.75 µg/mL)

**Q.** What about the IC50 [10] of the same compound?
**A.** 2.8 µM

**Q.** What about the MIC [10] of the same compound?
**A.** 7.5 µM (≈ 3.75 µg/mL)

**Q.** What about the IC50 [11] of the same compound?
**A.** > 30 µM

**Q.** For CO[C@H]1[C@H](O[C@@H]2c3c(cc4c(c3O)C(=O)c3c(O)cccc3C4=O)C(=O)[C@@](C)(O)[C@H]2OC)O[C@@H](C)[C@H](O)[C@H]1O [ARANCIAMYCIN], which IC50 [1] is on record?
**A.** > 30 µM

**Q.** What about the IC50 [2] of the same compound?
**A.** > 30 µM

**Q.** What about the MIC [2] of the same compound?
**A.** > 30 µM

**Q.** What about the IC50 [3] of the same compound?
**A.** > 30 µM

**Q.** And the MIC [3]?
**A.** > 30 µM

**Q.** What about the IC50 [4] of the same compound?
**A.** > 30 µM

**Q.** What about the MIC [4] of the same compound?
**A.** > 30 µM

**Q.** And the IC50 [5]?
**A.** > 30 µM

**Q.** And the MIC [5]?
**A.** > 30 µM

**Q.** And the IC50 [6]?
**A.** > 30 µM

**Q.** What about the IC50 [7] of the same compound?
**A.** > 30 µM

**Q.** What about the IC50 [8] of the same compound?
**A.** > 30 µM

**Q.** And the MIC [8]?
**A.** > 30 µM

**Q.** And the IC50 [9]?
**A.** 5.8 µM

**Q.** And the MIC [9]?
**A.** 15 µM (≈ 8.17 µg/mL)

**Q.** What about the IC50 [10] of the same compound?
**A.** 6 µM

**Q.** And the MIC [10]?
**A.** 15 µM (≈ 8.17 µg/mL)

**Q.** And the IC50 [11]?
**A.** 18 µM
